Bridge positions count the residues as written; N and C are the ends. Peptide text beside a SMILES is read from it.
Columns and labels:
Oxytocin receptor [1] = biological target: T1, Oxytocin receptor (Homo sapiens, UniProt P30559); assay: Activity at oxytocin receptor expressed in COS1 cells assessed as IP-one generation by HTRF assay; format: cell-based, COS-1
T1 sequence (P30559 whole entry): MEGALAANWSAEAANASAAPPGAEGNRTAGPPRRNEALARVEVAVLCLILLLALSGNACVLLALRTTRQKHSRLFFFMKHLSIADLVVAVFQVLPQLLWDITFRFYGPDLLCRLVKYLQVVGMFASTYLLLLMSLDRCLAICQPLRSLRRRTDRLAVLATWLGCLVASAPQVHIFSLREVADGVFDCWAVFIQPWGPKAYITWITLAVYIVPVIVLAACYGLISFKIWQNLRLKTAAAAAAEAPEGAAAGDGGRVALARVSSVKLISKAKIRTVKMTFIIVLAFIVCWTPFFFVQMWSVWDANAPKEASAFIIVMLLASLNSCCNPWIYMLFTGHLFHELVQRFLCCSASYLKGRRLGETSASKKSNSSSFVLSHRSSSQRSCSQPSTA
Procedure, shortened: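 Human OTR transiently transfected into COS-1 cells (Lipofectamine2000, DNA ratio 2); assayed 48 h post-transfection. Cells stimulated with increasing compound concentrations in HEPES buffer containing 50 mM LiCl, pH 7.4, 1 h at 37 °C, 5% CO2. Lysed with HTRF reagents (Eu cryptate anti-IP-one antibody, d2-IP-one), 1 h room temperature. Read 665/590 nm after 340 nm excitation. EC50; triplicates, n = 3-6.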

Oxytocin receptor [2] = biological target: T1, Oxytocin receptor; assay: Displacement of [3H]OT from oxytocin receptor expressed in COS1 cells; format: cell-based, COS-1
Procedure, shortened: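 Membranes from COS-1 cells transiently transfected with OTR, harvested 48 h post-transfection; 5 μg protein per well. Incubated with 2 nM [3H]OT and competitor (10 pM to 10 μM) on scintillation proximity beads in buffer with 0.1% BSA. Shaken 1 h at room temperature, then scintillation counted.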

[3] = Half life in […] by LC/MS and RP-HPLC method; format: ADME, cell-free, Serum; settings: human
Procedure, shortened: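 Human plasma pre-warmed 30 min at 37 °C. Peptide (0.3 mM stock in 0.1 M phosphate, pH 7.2) added at 50 μL per 300 μL plasma, then incubated at 37 °C. Samples taken at 1, 2, 3, 4, 12, 24 and 48 h and quenched in ACN/NaCl/TFA extraction buffer. Analysed by RP-HPLC and LC-MS. Half-life from a one-phase decay fit, n = 3-6.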

EC50 (Oxytocin receptor [1])	Ki (Oxytocin receptor [2])	half-life [3]	SMILES
		11.6 h	CC[C@H](C)[C@@H]1NC(=O)[C@H](Cc2ccc(O)cc2)NC(=O)[C@@H](N)CSSC[C@@H](C(=O)N2CCC[C@H]2C(=O)N[C@@H](CC(C)C)C(=O)NCC(N)=O)NC(=O)[C@H](CC(N)=O)NC(=O)[C@H](CCC(N)=O)NC1=O [OXYTOCIN]
> 100000 nM	> 100000 nM	> 48 h	CC[C@H](C)[C@@H]1NC(=O)[C@H](Cc2ccc(O)cc2)NC(=O)[C@@H]2CSSC[C@H](NC(=O)[C@H](CC(N)=O)NC(=O)[C@H](CCC(N)=O)NC1=O)C(=O)N1CCC[C@H]1C(=O)N[C@@H](CC(C)C)C(=O)NCC(=O)N[C@@H](C)C(=O)NCC(=O)N[C@@H](C)C(=O)NCC(=O)N[C@@H](C)C(=O)NCC(=O)N2 (cyclo(AGAGAGCYIQNCPLG); disulfide 7-12)
> 100000 nM	> 100000 nM	5.5 h	CC[C@@H](C)[C@H]1NC(=O)[C@@H](CCC(N)=O)NC(=O)[C@@H](CC(N)=O)NC(=O)[C@H](NC(=O)[C@H]2CCCN2C(=O)[C@@H](CC(C)C)NC(=O)CN)CSSC[C@H](C(=O)O)NC(=O)[C@@H](Cc2ccc(O)cc2)NC1=O
> 100000 nM	1400 nM	> 48 h	CC[C@H](C)[C@@H]1NC(=O)[C@H](Cc2ccc(O)cc2)NC(=O)[C@@H]2CSSC[C@H](NC(=O)[C@H](CC(N)=O)NC(=O)[C@H](CCC(N)=O)NC1=O)C(=O)N1CCC[C@H]1C(=O)N[C@@H](CC(C)C)C(=O)NCC(=O)N2

SMILES	EC50 (Oxytocin receptor [1])	Ki (Oxytocin receptor [2])	half-life [3]
CC[C@H](C)[C@@H]1NC(=O)[C@H](Cc2ccc(O)cc2)NC(=O)[C@@H](N)CS[Se]C[C@@H](C(=O)N2CCC[C@H]2C(=O)N[C@@H](CC(C)C)NCC(N)=O)NC(=O)[C@H](CC(N)=O)NC(=O)[C@H](CCC(N)=O)NC1=O	154 nM	0.72 nM	
NC(=O)CC[C@@H]1NC(=O)[C@H](Cc2ccccc2)NC(=O)[C@H](Cc2ccc(O)cc2)NC(=O)[C@@H](N)CSSC[C@@H](C(=O)N2CCC[C@H]2C(=O)N[C@@H](CCCN=C(N)N)C(=O)NCC(N)=O)NC(=O)[C@H](CC(N)=O)NC1=O [VASOPRESSIN]			1.7 h
CC[C@H](C)[C@@H]1NC(=O)[C@H](Cc2ccc(O)cc2)NC(=O)[C@@H](N)C[Te][Te]C[C@@H](C(=O)N2CCC[C@H]2C(=O)N[C@@H](CC(C)C)NCC(N)=O)NC(=O)[C@H](CC(N)=O)NC(=O)[C@H](CCC(N)=O)NC1=O	27.3 nM	7.6 nM	24.2 h

From ChEMBL document CHEMBL1629457 (J Med Chem, 2010)
